Experimental data reported in ChEMBL document CHEMBL1139794, “Anti-AIDS agents 66: syntheses and anti-HIV activity of phenolic and aza 3',4'-di-O-(-)-camphanoyl-(+)-cis-khellactone (DCK) derivatives” (Bioorg Med Chem, 2007).

Columns and labels:
[1] = system: Liver microsomes; experiment: Intrinsic clearance in human liver microsomes at 1 uM; format: ADME, Microsome
How it was run: (§1)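 Compound in 100 mM sodium phosphate, pH 7.4, with 0.1 mg/mL human liver microsomes and 5 mM MgCl2. Preincubated 10 min at 37 °C, then started with NADPH (15 mM stock). Run in duplicate, with NADPH-free controls. Sampled at 0–60 min and quenched in ice-cold acetonitrile with internal standard. Quantified by HPLC-UV; % remaining relative to 0 min gave t1/2, and scaled Clint in L/min/kg.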

[2] = system: Human immunodeficiency virus 1; experiment: Antiviral activity against HIV1 3B replication in H9 cells; format: functional, organism-based; settings: Human immunodeficiency virus 1, 3B
[3] = system: H9; experiment: Reduction in cell viability of human H9 cells; format: cell-based
[4] = Metabolic stability in human liver microsomes assessed as half life at 1 uM; format: ADME, Microsome; how it was run: as §1
[5] = Therapeutic index, ratio of IC50 for human H9 cells to EC50 for HIV1 3B; format: cell-based; settings: read-out: Ratio IC50/EC50

clearance [1] [mL/min/kg] | EC50 [2] [µM] | half-life at 1 µM [4] [min] | SMILES | IC50 [3] [µM] | selectivity ratio [5]
 | 15 |  | CC1(C)Oc2ccc3c(O)cc(=O)oc3c2[C@@H](OC(=O)C23CCC(C)(C(=O)O2)C3(C)C)[C@H]1OC(=O)C12CCC(C)(C(=O)O1)C2(C)C (some centres undefined) | > 40 | > 3
 | 1.2 |  | Cc1cc2c(c3oc(=O)cc(O)c13)[C@@H](OC(=O)C13CCC(C)(C(=O)O1)C3(C)C)[C@@H](OC(=O)C13CCC(C)(C(=O)O1)C3(C)C)C(C)(C)O2 (some centres undefined) | 14 | 12
2300 | 1.5 | 3.1 | Cc1cc(=O)oc2c3c(c(O)cc12)OC(C)(C)[C@H](OC(=O)C12CCC(C)(C(=O)O1)C2(C)C)[C@@H]3OC(=O)C12CCC(C)(C(=O)O1)C2(C)C (some centres undefined) | > 38 | > 25
2000 | 0.02 | 3.4 | Cc1cc(=O)oc2c3c(ccc12)OC(C)(C)[C@H](OC(=O)C12CCC(C)(C(=O)O1)C2(C)C)[C@@H]3OC(=O)C12CCC(C)(C(=O)O1)C2(C)C (some centres undefined) | > 10 | > 500

More lines, now with the values behind:

SMILES | clearance [1] [mL/min/kg] | EC50 [2] [µM] | half-life at 1 µM [4] [min] | IC50 [3] [µM] | selectivity ratio [5]
Cc1c(O)c2ccc3c(c2oc1=O)[C@@H](OC(=O)C12CCC(C)(C(=O)O1)C2(C)C)[C@@H](OC(=O)C12CCC(C)(C(=O)O1)C2(C)C)C(C)(C)O3 (some centres undefined) | 2000 | 2.1 | 3.5 | 31 | 15
Cc1cc(=O)oc2c3c(ccc12)NC(C)(C)[C@H](OC(=O)C12CCC(C)(C(=O)O1)C2(C)C)[C@@H]3OC(=O)C12CCC(C)(C(=O)O1)C2(C)C (some centres undefined) | 700 | 0.77 | 9.6 | > 32 | > 42
Cc1cn([C@H]2C[C@H](N=[N+]=[N-])[C@@H](CO)O2)c(=O)[nH]c1=O [ZIDOVUDINE] |  | 0.05 |  | 1900 | 38000
